STEP block = inhibitors of human striatal-enriched phosphatase STEP; inhibition, % at 20 µM; P54829; recombinant STEP, OMFP fluorogenic substrate, fluorescence; hit rate 0.25% among 360,000; AID 588621;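 active = inhibition at 20 µM, scaled per plate between control wells, above about 37%, limit read from the data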;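 note: 0% = DMSO with enzyme and substrate and 100% = substrate only without enzyme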
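Also added – OMFP at 25 µM · Test system – STEP tyrosine phosphatase · Technique – FITC-channel fluorescence of OMFP product · Schedule – 20 min at room temperature, dark · Evaluation – control-normalized % inhibition with plate pattern correction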
Scp1 inh = blocks human Scp-1 phosphatase activity. Recombinant Scp1, phosphopeptide, malachite green phosphate absorbance. Q9GZU7. inhibition, % at 20 µM. hit rate 0.88% among 340,000;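 active = inhibition above about 50% at 20 µM, limit read from the data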;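 note: plate controls were DMSO wells with enzyme for no effect and wells lacking enzyme for full effect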
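Times: enzyme reaction 45 min at room temperature, colour 5 min, stabilisation 30 min. Material: SCP-1 catalytic fragment, aa 76-261. Medium: Acidic Tris acetate buffer with magnesium and detergent. Signal: colorimetric free-phosphate detection, absorbance 630 nm. Read-out basis: % inhibition of SCP-1 phosphate liberation. Reagent: Phosphorylated 17-residue peptide substrate.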
SUMO1 PPI mod = alters human SUMO1 binding to SIM partners; SUMO1 binding to a labelled peptide, TR-FRET, 1 h; inhibition, % at 20 µM; hit rate 0.33% among 360,000; AID 602429; in the data active = inhibition above about 37%
GRK2 inh = human GRK2 inhibition via aptamer displacement; P25098; bead flow cytometry, FAM-aptamer displacement from GRK2; inhibition of aptamer binding, % at 10 µM; hit rate 0.59% among 330,000;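 active = inhibition of aptamer binding above 40%, roughly 3 SD of noise, on plates passing a quality check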;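 note: median bead fluorescence of bound FAM aptamer so fluorescent compounds give negative values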
Target sequence (P25098 whole entry, looked up): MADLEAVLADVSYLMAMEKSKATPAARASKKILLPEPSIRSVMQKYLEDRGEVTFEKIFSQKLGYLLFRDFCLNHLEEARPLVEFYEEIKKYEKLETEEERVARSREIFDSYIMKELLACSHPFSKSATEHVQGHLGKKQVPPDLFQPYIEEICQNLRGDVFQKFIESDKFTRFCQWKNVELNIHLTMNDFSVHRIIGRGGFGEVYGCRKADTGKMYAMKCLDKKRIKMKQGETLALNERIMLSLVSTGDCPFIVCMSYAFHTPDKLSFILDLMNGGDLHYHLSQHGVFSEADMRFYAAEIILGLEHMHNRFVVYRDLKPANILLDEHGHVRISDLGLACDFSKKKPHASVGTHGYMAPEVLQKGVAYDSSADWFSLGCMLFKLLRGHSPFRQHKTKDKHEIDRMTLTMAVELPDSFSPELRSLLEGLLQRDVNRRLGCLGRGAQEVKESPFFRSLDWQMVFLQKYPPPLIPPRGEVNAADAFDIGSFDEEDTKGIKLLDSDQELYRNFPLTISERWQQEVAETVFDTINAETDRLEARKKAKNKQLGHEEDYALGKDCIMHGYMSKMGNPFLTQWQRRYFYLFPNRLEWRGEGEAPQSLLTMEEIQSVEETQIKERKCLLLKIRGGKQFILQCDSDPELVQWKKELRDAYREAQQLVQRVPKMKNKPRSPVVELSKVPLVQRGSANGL
DNMT1 block = inhibitors of human DNMT1. P26358. DNMT1 molecular beacon, Hinp1I cleavage, fluorescence. inhibition (reported as % activation of signal), % at 10 µM. hit rate 0.83% among 360,000. AID 588458; in the data active = inhibition above about 50%
LMPTP inh = blocks human LMPTP phosphatase; inhibition, % at 20 µM; AID 651560; P24666; hit rate 0.22% among 360,000; recombinant LMPTP-A, OMFP fluorogenic substrate, fluorescence intensity;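 active = compounds that cut the enzyme signal by at least half of the control window in the single-dose screen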;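 note: plate controls were DMSO wells with enzyme plus substrate for no effect and substrate without enzyme for full effect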
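Assay system: LMPTP-A phosphatase enzyme | Input: 0.625 nM enzyme | Also added: Fluorogenic phosphatase substrate OMFP at 400 µM final | Compound dosing: One test concentration per compound, 20 µM, with 3% DMSO overall | Schedule: 50 min enzyme reaction at room temperature, protected from light | Signal: Fluorescence intensity | Benchmarks: no-enzyme and uninhibited controls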
Starred values were filed as active, the others as inactive; nt = no result given. Most compounds without a hit are left out; they make up all but 2.1% or so of the library.

SMILES | STEP block | Scp1 inh | SUMO1 PPI mod | GRK2 inh | DNMT1 block | LMPTP inh
O=C(CCCN1C(=O)c2cccc3cccc(c23)C1=O)Nc1nccs1 | 4 | -5 | 50* | 0 | 0 | -1
Cc1sc2ncn(CC(=O)NC3CCCCC3)c(=O)c2c1C | -2 | -5 | 11 | 0 | 1 | -8
Cc1cccc(OCC(=O)Nc2ccccc2N2CCCCC2)c1 | 8 | -9 | 41* | 2 | 5 | 4
CC1=NNC(=O)C1CC(=O)N/N=C/C=C/c1ccccc1 (stereo not given) | -1 | -9 | -15 | 0 | 1 | -1
Cc1nn2cnnc2c(C)c1Cc1c(F)cccc1Cl | 1 | -9 | -1 | 0 | 1 | 1
Cc1ccc(NC2=C/C(=N/S(=O)(=O)c3cccs3)c3ccccc3C2=O)cc1 | 10 | -7 | -5 | 0 | -9 | 4
CC(Nc1nc(-c2ccccc2F)nc2ccccc12)c1ccccc1 (stereo not given) | 0 | 1 | 1 | 0 | -2 | 74*
O=C(Nc1ccccc1)NN(C(=O)CCl)c1ccccc1 | -2 | -1 | 70* | 0 | 8 | -2
Cc1cc(C)cc(-c2nnc(SCC(=O)NCC3CCCO3)o2)c1 (stereo not given) | 2 | -5 | 1 | nt | 4 | 1
CCN(CC)Cc1cc(Oc2ccc(O)c(CN(CC)CC)c2)ccc1O | -1 | nt | -4 | nt | -5 | 10
Cc1nnc(NC(=O)CSc2nnc(-c3ccco3)n2C(C)C)s1 | 0 | -5 | 0 | 0 | 0 | 0
CCc1ccccc1Nc1nn2c(=O)c3ccc(C(=O)NCc4ccccn4)cc3nc2s1 | 0 | -14 | 39* | 1 | -5 | 1
CC(C)n1nnc(-c2ccc(OCc3ccccc3F)cc2)n1 | 1 | 58* | 2 | 0 | -3 | 2
COc1ccnc(-n2cccc2C#N)c1C#N | -2 | -2 | -1 | 0 | 1 | 0
COc1ccc(/C=C2\SC(=S)N(CCCC(=O)Nc3cc(C)on3)C2=O)cc1OC | -4 | -7 | -13 | 0 | -3 | 0
O=C(C1CCN(S(=O)(=O)c2cccs2)CC1)N1CCCCC1 | 1 | 7 | 11 | 0 | 4 | -1
COc1ccc(NC(=O)c2ccc(CNc3c(N4CCCC4)c(=O)c3=O)cc2)cc1Cl | 0 | -4 | 58* | 2 | 1 | 4
O=C1CC(N2CCC(c3nc4ccccc4o3)CC2)C(=O)N1Cc1cccs1 (stereo not given) | -2 | -4 | 57* | 0 | -3 | 3
COC(=O)C1=CO[C@@H](OC2OC(CO)C(O)C(O)C2O)[C@@H]2[C@@H](C)[C@@H](O)C[C@H]12 (stereo not given in full) | 2 | 12 | -5 | 0 | -3 | -1
CC1CN(C(=O)c2ccc(COc3ccccc3Br)o2)CC(C)O1 (stereo not given) | -2 | -6 | 1 | 0 | 0 | 0
Nc1ccccc1C(=O)NN=Cc1cccc([N+](=O)[O-])c1 | -1 | nt | -22 | nt | 1 | 0
CCn1cc(C(=O)O)c(=O)c2cc(F)c(N3CCN(C(=S)Nc4ccc(OC)cc4)CC3)cc21 | -2 | -12 | -2 | 0 | 6 | 59*
Nc1ccc(Cc2ccc(N)c(O)c2)cc1O | 0 | -9 | -5 | nt | -27 | 50*
Cc1cc2nc3s/c(=C/c4ccc(-c5ccccc5C(=O)O)o4)c(=O)n3c2cc1C | 24 | 98* | 16 | 4 | 45 | 7
CCOC(=O)NC(NC(=O)OCC)C(=O)c1ccc(F)cc1 | 0 | 102* | -1 | 1 | -5 | -2
SMILES | STEP block | Scp1 inh | SUMO1 PPI mod | GRK2 inh | DNMT1 block | LMPTP inh
Cc1ccc(NC(=O)CSc2sc3c(O)cc(=O)[nH]c3c2C#N)c(F)c1 | 4 | 30 | 39 | 2 | 9 | -1
O=C(O)C1=CC(=C(c2ccc(O)c(C(=O)O)c2)c2ccc(O)c(C(=O)O)c2)C=CC1=O | nt | nt | nt | 99* | nt | nt
Cc1ccc(Cl)cc1NC(=O)C(=O)N/N=C/c1ccc2c(c1)OCO2 | 0 | 1 | 2 | 4 | 10 | 2
COc1ccc(CC(=O)N(Cc2ccccc2)C(C)C)cc1 | 1 | -8 | 1 | 2 | 0 | 0
CCCN(CC(=O)Nc1ccccc1C)C(=O)C1CC(=O)N(c2ccc(C)cc2)C1 (stereo not given) | -1 | -3 | 3 | nt | 3 | -1
CCOc1cc(NC(=O)c2cnccn2)c(OCC)cc1NC(=O)c1cccc(F)c1 | nt | nt | nt | 68* | nt | nt
Cc1ccccc1P(=O)(c1ccccc1)c1ccccc1C | -3 | nt | 44* | nt | -1 | -2
C[C@@H]1CN([C@@H](C)CO)C(=O)c2cccc(NS(=O)(=O)c3cccs3)c2O[C@H]1CN(C)Cc1ccc(C(F)(F)F)cc1 | 5 | -2 | 0 | 4 | -9 | -2
O=C1NCCCc2c1oc1cc(Br)c(O)c(Br)c21 | 0 | -5 | -1 | 1 | 2 | -6
CC(OC(=O)c1ccc(NC(=O)CC#N)cc1)C(=O)Nc1ccc(Oc2ccccc2)cc1 (stereo not given) | 5 | nt | 54* | 1 | -11 | 0
Cc1cc(-c2cc(NC=O)c3ncc(-c4cccc(C(=O)NCCN(C)C)c4)n3c2)cc(C)c1O | 6 | nt | 48* | nt | -4 | -13
CC(=O)N1CCc2c(sc(NC(=O)Cc3ccc(C)cc3C)c2C#N)C1 | -1 | -2 | -2 | 3 | 0 | 0
Cn1c(SCC(=O)N/N=C/C=C/c2ccccc2[N+](=O)[O-])nc2ccccc21 | 2 | -10 | -10 | 0 | 5 | -3
CCOc1cc(C(=O)OCC(=O)c2c(C)[nH]c3ccccc23)ccc1OCC(=O)N1CCOCC1 | 2 | -9 | 39* | 0 | -1 | -1
CCOC(=O)CNS(=O)(=O)c1cc(-c2nn(C)c(=O)c3ccccc23)ccc1C | 16 | 62* | 0 | 33 | 21 | 6
O=C1C=C(N(CCO)Cc2ccccc2)c2ccccc2C1=O | 1 | -3 | 32 | nt | 77* | 8
Cc1ccc(CN2C(=O)CSCC2(C)C(=O)NC(C)C)cc1 (stereo not given) | nt | nt | 4 | nt | nt | 0
Cc1ccc(NC(=O)C2CCN(S(=O)(=O)c3ccc(C(C)(C)C)cc3)CC2)cc1S(=O)(=O)N1CCOCC1 | 1 | -5 | 2 | nt | -9 | 3
Cc1ccc2nc(-c3ccc(F)cc3)c(CC3CCCCC3)n2c1 | nt | nt | 6 | nt | nt | 2
COC1=CC(=O)c2c(ccc3ncnc(N)c23)C1=O | 7 | -8 | 72* | nt | 103* | 9

Source: PubChem BioAssay
